Results reported in publication PMC11336475 (Heliyon, 2024).

Tests used:
[1] = DPPH radical scavenging assay; conditions: for EC50: DPPH radical scavenging; for Inhibition% ± SEM: DPPH, measured at 400 μM, 3 repetitions
Procedure, shortened: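 DPPH solution (110 μM) mixed with samples at various concentrations and kept in the dark for 30 min. Absorbance read at 517 nm. Percent inhibition and EC50 calculated from absorbance changes. Each concentration run in triplicate.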

tyrosinase enzyme = tyrosinase enzyme (Agaricus bisporus, UniProt C7FF04); experiment: Kinetic study of tyrosinase inhibition; format: biochemical; conditions: Lineweaver-Burk plot, L-DOPA substrate; Km increased, Vmax constant
Sequence of tyrosinase enzyme (C7FF04 2-392): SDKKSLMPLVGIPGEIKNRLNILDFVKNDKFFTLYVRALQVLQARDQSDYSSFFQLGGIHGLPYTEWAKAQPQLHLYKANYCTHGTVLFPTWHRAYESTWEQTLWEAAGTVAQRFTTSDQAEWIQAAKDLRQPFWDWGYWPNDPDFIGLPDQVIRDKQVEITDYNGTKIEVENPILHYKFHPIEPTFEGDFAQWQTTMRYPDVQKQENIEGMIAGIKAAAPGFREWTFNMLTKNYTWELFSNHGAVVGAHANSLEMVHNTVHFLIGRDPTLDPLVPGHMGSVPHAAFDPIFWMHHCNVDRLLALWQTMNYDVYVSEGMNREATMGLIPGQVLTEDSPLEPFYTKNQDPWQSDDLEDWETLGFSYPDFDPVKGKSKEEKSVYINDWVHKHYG

SMILES | EC50 [1] [µM] | Inhibition% ± SEM [1] [%] | type of inhibition (tyrosinase enzyme)
COc1cccc(/C=N/NC(=O)c2cccc(-n3ccc(=O)c(O)c3C)c2)c1O [Compound 6c, (E)-3-(3-Hydroxy-2-methyl-4-oxopyridin-1(4H)-yl)-N'-(2-hydroxy-3-methoxybenzylidene) benzohydrazide] | > 400 | 48.06 ± 2.25 | 
Cc1c(O)c(=O)ccn1-c1cccc(C(=O)N/N=C/c2ccccc2Br)c1 [Compound 6e, (E)-N'-(2-bromobenzylidene)-3-(3-hydroxy-2-methyl-4-oxopyridin-1(4H)-yl)benzohydrazide] | > 400 | 19.59 ± 1.76 | 
Cc1c(O)c(=O)ccn1-c1cccc(C(=O)N/N=C/c2ccccc2C(=O)O)c1 [Compound 6f, (E)-2-((2-(3-(3-Hydroxy-2-methyl-4-oxopyridin-1(4H)-yl)benzoyl) hydrazono)methyl) benzoic acid] | > 400 | 35.01 ± 5.71 | 
Cc1c(O)c(=O)ccn1-c1cccc(C(=O)N/N=C/c2cc(Cl)ccc2[N+](=O)[O-])c1 [Compound 6i, (E)-N'-(5-chloro-2-nitrobenzylidene)-3-(3-hydroxy-2-methyl-4-oxopyridin-1(4H)-yl)benzohydrazide] | 174 | 67.65 ± 0.85 | 
Cc1c(O)c(=O)ccn1-c1cccc(C(=O)NN=Cc2c(Cl)cccc2Cl)c1 [Compound 6h, N'-(2,6-dichlorobenzylidene)-3-(3-hydroxy-2-methyl-4-oxopyridin-1(4H)-yl)benzohydrazide] | > 400 | 44.55 ± 0.91 | 
Cc1c(O)c(=O)ccn1-c1cccc(C(=O)N/N=C/c2cccc(Cl)c2)c1 [Compound 6g, (E)-N'-(3-chlorobenzylidene)-3-(3-hydroxy-2-methyl-4-oxopyridin-1(4H)-yl) benzohydrazide] | > 400 | 44.20 ± 2.41 | 
COc1cc(OC)c(/C=N/NC(=O)c2cccc(-n3ccc(=O)c(O)c3C)c2)c(OC)c1 [Compound 6d, (E)-3-(3-Hydroxy-2-methyl-4-oxopyridin-1(4H)-yl)-N'-(2,4,6-trimethoxybenzylidene)benzohydrazide] | > 400 | 35.16 ± 1.37 | 
Cc1c(O)c(=O)ccn1-c1cccc(C(=O)N/N=C/c2ccc(O)c(O)c2)c1 [Compound 6a, (E)-N'-(3,4-dihydroxybenzylidene)-3-(3-hydroxy-2-methyl-4-oxopyridin-1(4H)-yl) benzohydrazide] |  | 90.06 ± 3.75 | 
COc1cc(/C=N/NC(=O)c2cccc(-n3ccc(=O)c(O)c3C)c2)ccc1O [Compound 6b, (E)-3-(3-Hydroxy-2-methyl-4-oxopyridin-1(4H)-yl)-N'-(4-hydroxy-3-methoxybenzylidene)benzohydrazide] |  | 84.64 ± 2.68 | competitive inhibitor
Cc1c(O)c(=O)ccn1-c1cccc(C(=O)N/N=C/Cc2ccccc2)c1 [Compound 6j, (E)-3-(3-Hydroxy-2-methyl-4-oxopyridin-1(4H)-yl)-N'-(2-phenylethylidene)benzohydrazide] |  | 68.59 ± 1.14 | 
O=c1c(O)c(-c2ccc(O)c(O)c2)oc2cc(O)cc(O)c12 [Quercetin, reference compound] | 8.98 ± 0.05 |  | 
